# According to ChEMBL document CHEMBL1123428, “In vitro labeling of serotonin-S2 receptors: synthesis and binding characteristics of [3H]-7-aminoketanserin” (J Med Chem, 1986):
# Legend:
# [1] = species on record: Rattus norvegicus; experiment: Compound was evaluated for its activity at solubilized receptor (CHAPS/salt-solubilized preparation) from rat frontal cortex; assay type: functional, organism-based; settings: for IC50: Rattus norvegicus, Frontal cortex
# [2] = species on record: Rattus norvegicus; experiment: Compound was evaluated for its activity at membrane-bound receptor (M+L+P fraction) from rat frontal cortex; assay type: functional, organism-based; settings: for IC50: Rattus norvegicus, Frontal cortex
# [3] = species on record: Rattus norvegicus; experiment: (§1) Number of binding sites of the receptor was determined
# Summary of the method: (§2)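 Saturation binding of [3H]-7-aminoketanserin to rat frontal cortex (M+L+P) fraction (three experiments) or solubilized preparation (two experiments), each in triplicate. Specific binding is total minus binding with a 1000-fold methysergide excess. Bmax and KD taken from computer-fitted Scatchard plots.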
# [4] = Binding affinity for membrane-bound 5-HT-S2 receptor; parameters: species or system Rattus norvegicus
# Summary of the method: (§3)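 Rat frontal cortex (M+L+P) fraction, diluted 1:100 w/v, in 50 mM Tris-HCl pH 7.7. Incubated 15 min at 37 °C with 1 nM [3H]-7-aminoketanserin (final) and unlabeled drug. Stopped by rapid GF/B filtration with two ice-cold buffer rinses, then scintillation counting. IC50 from two experiments in triplicate; Ki by Cheng-Prusoff.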
# [5] = Compound was evaluated at membrane-bound receptor (M+L+P fraction) from rat frontal cortex; assay type: tissue-based; summary of the method: as §3
# [6] = molecular target: D(2) dopamine receptor (Rattus norvegicus, UniProt P61169); experiment: Compound was evaluated for binding activity against [3H]haloperidol as radioligand for Dopamine receptor D2
# Chain of D(2) dopamine receptor (P61169 whole entry): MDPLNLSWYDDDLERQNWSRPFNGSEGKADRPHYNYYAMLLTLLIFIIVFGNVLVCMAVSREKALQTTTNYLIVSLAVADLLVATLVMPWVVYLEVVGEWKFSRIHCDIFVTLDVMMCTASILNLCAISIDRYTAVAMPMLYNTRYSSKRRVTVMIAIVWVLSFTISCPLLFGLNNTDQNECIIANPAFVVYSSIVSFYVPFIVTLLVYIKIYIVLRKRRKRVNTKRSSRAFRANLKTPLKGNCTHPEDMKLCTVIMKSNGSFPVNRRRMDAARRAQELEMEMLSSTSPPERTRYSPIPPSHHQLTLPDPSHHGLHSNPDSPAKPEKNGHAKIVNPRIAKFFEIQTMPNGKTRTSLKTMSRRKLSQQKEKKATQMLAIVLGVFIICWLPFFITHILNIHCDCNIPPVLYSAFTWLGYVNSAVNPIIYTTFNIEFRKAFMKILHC
# Summary of the method: (§4)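 Filtration binding technique applied to rat or guinea pig brain tissue. Tissues, buffers, radioligands and incubation conditions per earlier methods. Ki computed using radioligand KD values from the literature.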
# [7] = molecular target: Histamine H1 receptor (Rattus norvegicus, UniProt P31390); experiment: Compound was evaluated for binding activity against [3H]pyrilamine as radioligand for Histamine H1 receptor; summary of the method: as §4
# Chain of Histamine H1 receptor (P31390 whole entry): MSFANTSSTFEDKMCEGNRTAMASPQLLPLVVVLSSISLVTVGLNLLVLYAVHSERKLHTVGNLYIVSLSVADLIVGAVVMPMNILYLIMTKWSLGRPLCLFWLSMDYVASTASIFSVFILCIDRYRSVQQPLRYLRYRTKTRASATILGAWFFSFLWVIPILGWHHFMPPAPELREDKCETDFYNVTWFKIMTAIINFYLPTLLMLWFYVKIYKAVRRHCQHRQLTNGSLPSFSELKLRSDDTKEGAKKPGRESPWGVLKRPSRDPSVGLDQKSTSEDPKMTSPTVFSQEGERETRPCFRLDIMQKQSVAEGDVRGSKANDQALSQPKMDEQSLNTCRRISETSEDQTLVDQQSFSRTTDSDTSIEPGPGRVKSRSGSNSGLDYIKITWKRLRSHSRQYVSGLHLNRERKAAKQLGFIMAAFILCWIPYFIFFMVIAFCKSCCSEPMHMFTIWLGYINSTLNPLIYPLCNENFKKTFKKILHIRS
# [8] = molecular target: T1, Adrenergic receptor alpha-1 (Rattus norvegicus, UniProt P15823+P23944+P43140); experiment: Compound was evaluated for binding activity against [3H]-WB- 4101 as radioligand for alpha-1 adrenergic receptor; assay type: protein assay; summary of the method: as §4
# T1 sequence (P15823 whole entry): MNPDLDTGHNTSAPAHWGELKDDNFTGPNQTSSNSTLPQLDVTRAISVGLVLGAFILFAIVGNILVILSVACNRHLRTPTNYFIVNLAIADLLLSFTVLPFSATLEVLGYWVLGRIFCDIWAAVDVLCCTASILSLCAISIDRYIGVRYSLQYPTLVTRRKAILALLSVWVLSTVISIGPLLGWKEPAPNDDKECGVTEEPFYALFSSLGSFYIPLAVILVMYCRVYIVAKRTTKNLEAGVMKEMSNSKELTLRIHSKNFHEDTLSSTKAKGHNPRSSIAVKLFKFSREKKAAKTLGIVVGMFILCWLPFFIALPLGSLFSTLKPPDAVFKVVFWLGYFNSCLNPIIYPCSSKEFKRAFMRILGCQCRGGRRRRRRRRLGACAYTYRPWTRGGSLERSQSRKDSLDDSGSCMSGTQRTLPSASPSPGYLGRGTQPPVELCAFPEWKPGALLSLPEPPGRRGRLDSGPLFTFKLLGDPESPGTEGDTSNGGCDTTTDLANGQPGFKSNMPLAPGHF
# T1 sequence (P23944 whole entry): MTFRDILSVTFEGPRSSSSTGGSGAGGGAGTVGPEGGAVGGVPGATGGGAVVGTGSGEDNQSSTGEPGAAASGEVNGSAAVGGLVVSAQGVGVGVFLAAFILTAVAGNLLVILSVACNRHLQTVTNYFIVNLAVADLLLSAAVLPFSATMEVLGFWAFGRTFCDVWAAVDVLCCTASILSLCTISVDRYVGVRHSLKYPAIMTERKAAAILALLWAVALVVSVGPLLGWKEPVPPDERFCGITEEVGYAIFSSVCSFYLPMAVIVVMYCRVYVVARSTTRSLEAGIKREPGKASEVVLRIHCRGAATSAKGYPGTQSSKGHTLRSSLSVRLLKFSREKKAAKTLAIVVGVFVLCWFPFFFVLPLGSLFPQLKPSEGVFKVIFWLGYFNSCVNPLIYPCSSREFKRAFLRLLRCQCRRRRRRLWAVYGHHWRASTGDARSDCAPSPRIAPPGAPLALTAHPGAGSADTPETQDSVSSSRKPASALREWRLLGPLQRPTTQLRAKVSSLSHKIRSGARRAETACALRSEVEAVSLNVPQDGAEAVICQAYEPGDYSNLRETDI
# T1 sequence (P43140 whole entry): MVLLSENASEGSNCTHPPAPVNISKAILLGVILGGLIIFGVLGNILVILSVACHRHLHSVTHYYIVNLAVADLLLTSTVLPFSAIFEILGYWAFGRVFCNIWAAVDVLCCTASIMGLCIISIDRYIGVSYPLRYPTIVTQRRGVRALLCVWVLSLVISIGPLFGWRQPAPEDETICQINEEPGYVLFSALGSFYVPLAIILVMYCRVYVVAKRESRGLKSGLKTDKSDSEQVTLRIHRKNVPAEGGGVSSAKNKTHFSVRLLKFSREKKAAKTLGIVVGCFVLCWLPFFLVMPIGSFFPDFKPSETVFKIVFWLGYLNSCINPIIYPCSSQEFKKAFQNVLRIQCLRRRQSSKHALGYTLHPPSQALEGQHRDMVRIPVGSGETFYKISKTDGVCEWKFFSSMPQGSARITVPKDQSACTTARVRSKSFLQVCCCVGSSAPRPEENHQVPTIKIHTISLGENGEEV
# [9] = Half life time was determined; assay type: ADME
# Summary of the method: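 Kinetics of [3H]-7-aminoketanserin at rat frontal cortex receptors, membrane-bound (M+L+P) or CHAPS/salt-solubilized. Association ran for 20 min. Dissociation was started by adding a 1000-fold excess of pipamperone and treated as first-order. Means ± SD of independent triplicate experiments.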
# [10] = Compound was evaluated at solubilized receptor (CHAPS/salt-solubilized preparation) from rat frontal cortex; assay type: tissue-based
# Summary of the method: (§5)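 Rat frontal cortex microsomal fraction solubilized for 12 min at 4 °C in CHAPS/NaCl medium (13.6 mM CHAPS, 2.8 M NaCl, pH 7.2), centrifuged at 180000 g, and supernatant diluted to 1:16 w/v. Incubated 15 min at 30 °C with 2 nM [3H]-7-aminoketanserin (final) and drug. Free ligand removed by charcoal/BSA, supernatant counted. IC50 from two triplicate experiments; Ki by Cheng-Prusoff.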
# [11] = molecular target: Serotonin 2 (5-HT2) receptor (Rattus norvegicus, UniProt P30994+P08909+P14842); experiment: Evaluated for binding activity against [3H]ketanserin as radioligand for 5-hydroxytryptamine 2 receptor; assay type: protein assay; summary of the method: as §4
# [12] = molecular target: Muscarinic acetylcholine receptor; experiment: Compound was evaluated for binding activity against [3H]dexetimide as radioligand for muscarinic-acetylcholine receptor; assay type: protein assay; summary of the method: as §4
# [13] = molecular target: T2, Adrenergic receptor alpha-2 (Rattus norvegicus, UniProt P22086+P19328+P22909); experiment: Compound was evaluated for binding activity against [3H]clonidine as radioligand for alpha-2 adrenergic receptor; assay type: protein assay; summary of the method: as §4
# T2 sequence (P22086 whole entry): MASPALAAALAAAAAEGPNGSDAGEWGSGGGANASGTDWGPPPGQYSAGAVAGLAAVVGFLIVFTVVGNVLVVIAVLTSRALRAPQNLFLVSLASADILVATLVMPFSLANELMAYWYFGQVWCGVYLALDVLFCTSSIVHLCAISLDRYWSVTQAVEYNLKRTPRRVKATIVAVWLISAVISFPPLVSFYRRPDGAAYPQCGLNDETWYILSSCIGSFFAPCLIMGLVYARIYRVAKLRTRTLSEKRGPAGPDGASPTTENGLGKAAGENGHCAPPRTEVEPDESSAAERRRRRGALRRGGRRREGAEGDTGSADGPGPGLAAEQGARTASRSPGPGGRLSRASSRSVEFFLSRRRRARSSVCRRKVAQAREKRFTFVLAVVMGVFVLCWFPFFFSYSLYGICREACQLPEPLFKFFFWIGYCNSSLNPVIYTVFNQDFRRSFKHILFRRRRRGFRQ
# T2 sequence (P19328 whole entry): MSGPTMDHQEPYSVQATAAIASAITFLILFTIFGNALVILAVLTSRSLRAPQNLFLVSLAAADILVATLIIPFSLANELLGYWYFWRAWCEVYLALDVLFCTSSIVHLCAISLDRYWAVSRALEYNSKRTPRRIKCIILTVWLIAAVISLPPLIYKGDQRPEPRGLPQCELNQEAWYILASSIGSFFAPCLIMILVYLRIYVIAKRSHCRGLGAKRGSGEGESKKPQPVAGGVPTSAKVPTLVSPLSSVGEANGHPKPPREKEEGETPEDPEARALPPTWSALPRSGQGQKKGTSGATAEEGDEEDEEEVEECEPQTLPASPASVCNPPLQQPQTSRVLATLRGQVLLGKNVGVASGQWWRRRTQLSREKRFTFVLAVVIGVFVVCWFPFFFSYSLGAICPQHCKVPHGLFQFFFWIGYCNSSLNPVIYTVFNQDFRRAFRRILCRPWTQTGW
# T2 sequence (P22909 whole entry): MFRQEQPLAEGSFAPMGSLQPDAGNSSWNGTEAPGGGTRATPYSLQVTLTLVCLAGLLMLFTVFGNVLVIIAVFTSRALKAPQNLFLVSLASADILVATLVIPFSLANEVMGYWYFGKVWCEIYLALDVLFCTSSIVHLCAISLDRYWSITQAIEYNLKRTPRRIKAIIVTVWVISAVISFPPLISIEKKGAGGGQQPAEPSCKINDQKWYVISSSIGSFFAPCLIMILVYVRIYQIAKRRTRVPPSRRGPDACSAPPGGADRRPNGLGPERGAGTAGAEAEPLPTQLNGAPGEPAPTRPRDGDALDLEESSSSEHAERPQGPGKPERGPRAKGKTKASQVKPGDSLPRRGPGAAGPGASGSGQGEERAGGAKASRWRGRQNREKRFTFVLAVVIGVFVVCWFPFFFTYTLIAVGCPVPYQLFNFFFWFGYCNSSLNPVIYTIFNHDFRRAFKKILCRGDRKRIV
# [14] = Binding affinity for detergent solubilized 5-HT-S2 receptor; parameters: species or system Rattus norvegicus; summary of the method: as §5
# [15] = species on record: Rattus norvegicus; experiment: as §1; summary of the method: as §2; remark: listed apart in the source
# [16] = molecular target: T3, Serotonin 1 (5-HT1) receptor (Rattus norvegicus, UniProt P28564+P30940+P19327+P28565); experiment: Compound was evaluated for binding activity against [3H]-5-HT as radioligand for serotonin S1 receptor; assay type: protein assay; summary of the method: as §4
# [17] = molecular target: T3, Serotonin 1 (5-HT1) receptor; experiment: Compound was evaluated for binding activity against [3H]5-HT as radioligand for serotonin S1 receptor; assay type: protein assay; summary of the method: as §4
# [18] = molecular target: Adrenergic receptor beta (Rattus norvegicus, UniProt P18090+P10608+P26255); experiment: Compound was evaluated for binding activity against [3H]dihydroalprenolol as radioligand for beta adrenergic receptor; assay type: protein assay; summary of the method: as §4
compound,measurement,setting,value
COc1cccc(OC)c1OCCNCC1COc2ccccc2O1 (stereo unspecified),Ki,[1],3880 nM
same,IC50,[1],7760 nM
same,Ki,[2],697 nM
same,IC50,[2],2690 nM
Nc1ccc2c(=O)n(CCN3CCC(C(=O)c4ccc(F)cc4)CC3)c(=O)[nH]c2c1,Bmax,[3],4.18 fmol/mg
same,Kd,[4],0.35 nM
same,-Log IC50,[5],8.86
same,Ki,[5],0.36 nM
same,IC50,[6],417 nM
same,Ki,[6],164 nM
same,IC50,[7],2.24 nM
same,Ki,[7],1.22 nM
same,-Log IC50,[8],7.82
same,Ki,[8],5.49 nM
same,T1/2,[9],12.4 min
same,half-life,[9],7.8 min
same,-Log IC50,[10],8.35
same,Ki,[10],2.23 nM
same,-Log IC50,[11],9.25
same,Ki,[11],0.17 nM
same,-Log IC50,[12],< 6
same,-Log IC50,[13],< 6
same,Kd,[14],2.03 nM
same,Bmax,[15],37 fmol/mg
same,-Log IC50,[16],5.25
same,Ki,[17],4.416 µM
same,-Log IC50,[18],< 6
CN(C)CCc1c[nH]c2ccc(O)cc12 [BUFOTENINE],Ki,[1],6300 nM
same,IC50,[1],12600 nM
same,Ki,[2],341 nM
same,IC50,[2],1320 nM
O=c1[nH]c2ccccc2n1CCCN1CCC(n2c(=O)[nH]c3cc(Cl)ccc32)CC1 [DOMPERIDONE],Ki,[1],998 nM
same,IC50,[1],2000 nM
same,Ki,[2],152 nM
same,IC50,[2],589 nM
O=C(c1ccc(F)cc1)C1CCN(CCn2c(=O)[nH]c3ccccc3c2=O)CC1 [KETANSERIN],Ki,[1],3.97 nM
same,IC50,[1],7.94 nM
same,Ki,[2],0.68 nM
same,IC50,[2],2.63 nM
CN1CCN2c3ccccc3Cc3ccccc3C2C1 (stereo unspecified) [MIANSERIN],Ki,[1],13.5 nM
same,IC50,[1],26.9 nM
same,Ki,[2],3.04 nM
same,IC50,[2],11.7 nM
NC(=O)C1(N2CCCCC2)CCN(CCCC(=O)c2ccc(F)cc2)CC1 [PIPAMPERONE],Ki,[1],9.53 nM
same,IC50,[1],19.1 nM
same,Ki,[2],1.39 nM
same,IC50,[2],5.37 nM
Cc1nc2ccccn2c(=O)c1CCN1CCC(C(=O)c2ccc(F)cc2)CC1 [PIRENPERONE],Ki,[1],3.54 nM
same,IC50,[1],7.08 nM
same,Ki,[2],0.47 nM
same,IC50,[2],1.82 nM
COc1cc2nc(N3CCN(C(=O)c4ccco4)CC3)nc(N)c2cc1OC [PRAZOSIN],Ki,[1],19900 nM
same,IC50,[1],39800 nM
same,Ki,[2],11600 nM
same,IC50,[2],44700 nM
COc1ccc(CN(CCN(C)C)c2ccccn2)cc1 [PYRILAMINE],Ki,[1],9980 nM
same,IC50,[1],20000 nM
same,Ki,[2],1030 nM
same,IC50,[2],3980 nM
Cc1nc2sccn2c(=O)c1CCN1CCC(=C(c2ccc(F)cc2)c2ccc(F)cc2)CC1 [RITANSERIN],Ki,[1],7.06 nM
same,IC50,[1],14.1 nM
same,Ki,[2],0.9 nM
same,IC50,[2],3.47 nM
NCCc1c[nH]c2ccc(O)cc12 [SEROTONIN],Ki,[1],14100 nM
same,IC50,[1],28200 nM
same,Ki,[2],919 nM
same,IC50,[2],3550 nM
(-)-BUTACLAMOL,-Log IC50,[1],4.56
same,Ki,[1],13800 nM
same,-Log IC50,[2],4.9
same,Ki,[2],3260 nM
